Data reported in ChEMBL document CHEMBL1123904, “Synthesis, structure, and biological activity of certain 2-deoxy-beta-D-ribo-hexopyranosyl nucleosides and nucleotides” (J Med Chem, 1987).

What was measured:
[1] = substrate: Nc1nc(N)c2ncn(C3CC(O)C(O)C(CO)O3)c2n1; assay: (§1) Kinetic parameters for adenosine deaminase (ADase) was determined
Outline: (§2)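 Calf intestine adenosine deaminase; substrate and inhibitor kinetic parameters measured spectrophotometrically.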

[2] = substrate: Nc1ncnc2c1ncn2C1CC(O)C(O)C(CO)O1; assay: as §1; outline: as §2
[3] = substrate: Nc1ncnc2c1ncn2[C@@H]1O[C@H](CO)[C@@H](O)[C@H]1O; assay: as §1; outline: as §2

B1: Adenosine deaminase (Bos taurus), P56658 (protein)
chain: MAQTPAFNKPKVELHVHLDGAIKPETILYYGRKRGIALPADTPEELQNIIGMDKPLSLPEFLAKFDYYMPAIAGCREAVKRIAYEFVEMKAKDGVVYVEVRYSPHLLANSKVEPIPWNQAEGDLTPDEVVSLVNQGLQEGERDFGVKVRSILCCMRHQPSWSSEVVELCKKYREQTVVAIDLAGDETIEGSSLFPGHVKAYAEAVKSGVHRTVHAGEVGSANVVKEAVDTLKTERLGHGYHTLEDATLYNRLRQENMHFEVCPWSSYLTGAWKPDTEHPVVRFKNDQVNYSLNTDDPLIFKSTLDTDYQMTKNEMGFTEEEFKRLNINAAKSSFLPEDEKKELLDLLYKAYGMPSPASAEQCL
B1 showed a Km [1] of 900 µM, a Km [2] of 57 µM and a Km [3] of 31 µM.
